# Measured values gathered from unrelated publications.
# Target: Dual specificity tyrosine-phosphorylation-regulated kinase 1A (DYRK1A, Homo sapiens, UniProt Q13627)
# Observed: enzyme activity
# Action: inhibitor
SMILES,technique,concentration,remaining activity
O=c1cc(-c2cccc3c2Sc2ccccc2S3)oc(N2CCOCC2)c1,,0.5 µM,95%
O=C(O)c1ccc2c(c1)nc(Nc1cccc(F)c1)c1ccncc12,radiometric,1 µM,0%
CC(C)(O)[C@H]1CC[C@H](Nc2ccc3ncc(-c4cccc(C(F)(F)F)c4)n3n2)CC1,,1 µM,22.1%
Nc1nc(Nc2ccccc2)sc1C(=O)c1c(F)cccc1F,,10 µM,10%
O=C(Nc1cnn(-c2csc(C(=O)NC3COC3)c2)c1)Nc1ccccc1Cl,,5 µM,86%
CCN(CC)CCNC(=O)c1c(C)[nH]c(/C=C2\C(=O)Nc3ccc(Cl)cc32)c1C,,0.5 µM,47.2%
COc1cc(Nc2cnc(C#N)c(O[C@H](C)CN(C)C)n2)ncc1-c1cnn(C)c1,radiometric,1 µM,91%
COc1ccc(C(=O)Nc2sc3c(c2C(N)=O)CCCC3)cc1OC,,0.5 µM,97.4%
CC(C)(C)c1nc2c(s1)c1nc(N)ncc1c1ccc(NS(=O)(=O)c3c(F)cccc3F)c(F)c12,radiometric,1 µM,88%
O=C(O)c1ccc2c(c1)nc(NCCc1ccccc1)c1ncncc12,radiometric,1 µM,19%
FC(F)c1nc2ccccc2n1-c1nc(N2CCOCC2)nc(N2CCOCC2)n1,,10 µM,78%
O=C(O)c1ccc2c(c1)nc(Nc1ccc3ccccc3c1)c1ccncc12,radiometric,1 µM,2%
Nc1nc(NC2CCCCC2)sc1C(=O)c1ccccc1,,10 µM,25%
Cc1cnc(NC2CCOCC2)nc1-n1cnc(C(=O)NC(CN)c2cc(F)cc(Cl)c2)c1 (stereo not drawn),radiometric,1 µM,84%
COc1cccc(CCNc2nc3cc(C(=O)O)ccc3c3cnccc23)c1,radiometric,1 µM,12%
